From ChEMBL document CHEMBL1140548, “Synthesis, antibacterial activity, and quantitative structure-activity relationships of new (Z)-2-(nitroimidazolylmethylene)-3(2H)-benzofuranone derivatives” (2007)
Values after ≈ are worked out from the molar mass of the structure shown.

Key:
Assay type in all cases: functional
[1] = test system: Staphylococcus epidermidis; experiment: Antimicrobial activity against Staphylococcus epidermidis ATCC 12228
Procedure, shortened: (§1)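 Agar-dilution assay run in vitro on a panel of Gram-positive and Gram-negative bacteria, with amoxicillin as the reference drug. The MIC was taken as the minimal inhibitory concentration.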

Staphylococcus aureus [2] = experiment: Antimicrobial activity against Staphylococcus aureus ATCC 6538p; procedure, shortened: as §1
Klebsiella pneumoniae [3] = experiment: Antimicrobial activity against Klebsiella pneumoniae ATCC 10031; procedure, shortened: as §1
Bacillus subtilis [4] = experiment: Antimicrobial activity against Bacillus subtilis ATCC 6633; procedure, shortened: as §1
Staphylococcus aureus [5] = experiment: Antimicrobial activity against methicillin-resistant Staphylococcus aureus isolate
Procedure, shortened: (§2)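 In vitro conventional agar-dilution assay against a panel of Gram-positive and Gram-negative bacteria. Read-out is the minimal inhibitory concentration (MIC), with amoxicillin as the reference drug.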

Klebsiella pneumoniae [6] = experiment: Antimicrobial activity against Klebsiella pneumoniae ATCC 10031 in presence of 0.1% butylated hydroxytoluene
Bacillus subtilis [7] = experiment: Antimicrobial activity against Bacillus subtilis ATCC 6633 in presence of 0.1% butylated hydroxytoluene
[8] = test system: Staphylococcus epidermidis; experiment: Antimicrobial activity against Staphylococcus epidermidis ATCC 12228 in presence of 0.1% butylated hydroxytoluene
Staphylococcus aureus [9] = experiment: Antimicrobial activity against Staphylococcus aureus ATCC 6538p in presence of 0.1% butylated hydroxytoluene; procedure, shortened: as §2
Staphylococcus aureus [10] = experiment: Antimicrobial activity against methicillin-resistant Staphylococcus aureus isolate in presence of 0.1% butylated hydroxytoluene; procedure, shortened: as §2

Question: `Cc1cccc2c1O/C(=C\c1ncc([N+](=O)[O-])n1C)C2=O` was tested. Which MIC [1] did it give?
Answer: Its MIC is 1.56 µg/mL (≈ 5.47 µM).

Question: And the MIC (Staphylococcus aureus [2])?
Answer: The MIC was 3.12 µg/mL (≈ 11 µM).

Question: And the MIC (Klebsiella pneumoniae [3])?
Answer: The MIC was 0.39 µg/mL (≈ 1.37 µM).

Question: And the MIC (Bacillus subtilis [4])?
Answer: The MIC was 1.56 µg/mL (≈ 5.47 µM).

Question: What about the MIC (Staphylococcus aureus [5]) of the same molecule?
Answer: The MIC was 3.12 µg/mL (≈ 11 µM).

Question: For `COc1cccc2c1O/C(=C\c1ncc([N+](=O)[O-])n1C)C2=O`, which MIC [1] is on record?
Answer: Its MIC is 0.78 µg/mL (≈ 2.59 µM).

Question: And the MIC (Staphylococcus aureus [2])?
Answer: The MIC was 0.78 µg/mL (≈ 2.59 µM).

Question: What about the MIC (Klebsiella pneumoniae [3]) of the same molecule?
Answer: The MIC was 0.78 µg/mL (≈ 2.59 µM).

Question: What about the MIC (Bacillus subtilis [4]) of the same molecule?
Answer: Its MIC is 0.78 µg/mL (≈ 2.59 µM).

Question: And the MIC (Staphylococcus aureus [5])?
Answer: The MIC was 0.78 µg/mL (≈ 2.59 µM).

Question: What does the source list for `Cn1c([N+](=O)[O-])cnc1/C=C1\Oc2ccc(Cl)cc2C1=O`?
Answer: MIC [1]: 3.12 µg/mL (≈ 10.2 µM); MIC (Staphylococcus aureus [2]): 3.12 µg/mL (≈ 10.2 µM); MIC (Klebsiella pneumoniae [3]): 0.78 µg/mL (≈ 2.55 µM); MIC (Bacillus subtilis [4]): 1.56 µg/mL (≈ 5.1 µM); MIC (Staphylococcus aureus [5]): 3.12 µg/mL (≈ 10.2 µM)

Question: For `Cn1c([N+](=O)[O-])cnc1/C=C1\Oc2ccc(Br)cc2C1=O`, which MIC [1] is on record?
Answer: The MIC was over 100 µg/mL.

Question: What about the MIC (Staphylococcus aureus [2]) of the same molecule?
Answer: Its MIC is over 100 µg/mL.

Question: What about the MIC (Klebsiella pneumoniae [3]) of the same molecule?
Answer: Its MIC is 3.12 µg/mL (≈ 8.93 µM).

Question: And the MIC (Bacillus subtilis [4])?
Answer: The MIC was over 100 µg/mL.

Question: What about the MIC (Staphylococcus aureus [5]) of the same molecule?
Answer: Its MIC is over 100 µg/mL.

Question: With `Cc1ccc2c(c1)C(=O)/C(=C/c1ncc([N+](=O)[O-])n1C)O2` as the molecule, how does the MIC [1] read?
Answer: Its MIC is 3.12 µg/mL (≈ 11 µM).

Question: What about the MIC (Staphylococcus aureus [2]) of the same molecule?
Answer: Its MIC is 3.12 µg/mL (≈ 11 µM).

Question: And the MIC (Klebsiella pneumoniae [3])?
Answer: The MIC was 0.39 µg/mL (≈ 1.37 µM).

Question: What about the MIC (Bacillus subtilis [4]) of the same molecule?
Answer: The MIC was 1.56 µg/mL (≈ 5.47 µM).

Question: What about the MIC (Staphylococcus aureus [5]) of the same molecule?
Answer: Its MIC is 3.12 µg/mL (≈ 11 µM).

Question: With `Cn1c([N+](=O)[O-])cnc1/C=C1\Oc2cc(Cl)ccc2C1=O` as the molecule, how does the MIC [1] read?
Answer: The MIC was over 100 µg/mL.

Question: What about the MIC (Staphylococcus aureus [2]) of the same molecule?
Answer: The MIC was over 100 µg/mL.

Question: What about the MIC (Klebsiella pneumoniae [3]) of the same molecule?
Answer: The MIC was 0.78 µg/mL (≈ 2.55 µM).

Question: And the MIC (Bacillus subtilis [4])?
Answer: Its MIC is 1.56 µg/mL (≈ 5.1 µM).

Question: And the MIC (Staphylococcus aureus [5])?
Answer: Its MIC is over 100 µg/mL.

Question: For `Cc1ccc2c(c1)O/C(=C\c1ncc([N+](=O)[O-])n1C)C2=O`, which MIC [1] is on record?
Answer: Its MIC is 1.56 µg/mL (≈ 5.47 µM).

Question: What about the MIC (Staphylococcus aureus [2]) of the same molecule?
Answer: The MIC was 3.12 µg/mL (≈ 11 µM).

Question: And the MIC (Klebsiella pneumoniae [3])?
Answer: Its MIC is 0.39 µg/mL (≈ 1.37 µM).

Question: And the MIC (Bacillus subtilis [4])?
Answer: Its MIC is 0.78 µg/mL (≈ 2.73 µM).

Question: What about the MIC (Staphylococcus aureus [5]) of the same molecule?
Answer: Its MIC is 1.56 µg/mL (≈ 5.47 µM).

Question: Which results are given for `Cn1c([N+](=O)[O-])cnc1/C=C1\Oc2ccc([N+](=O)[O-])cc2C1=O`?
Answer: MIC [1]: 6.25 µg/mL (≈ 19.8 µM); MIC (Staphylococcus aureus [2]): 12.5 µg/mL (≈ 39.5 µM); MIC (Klebsiella pneumoniae [3]): 6.25 µg/mL (≈ 19.8 µM); MIC (Bacillus subtilis [4]): 12.5 µg/mL (≈ 39.5 µM); MIC (Staphylococcus aureus [5]): 12.5 µg/mL (≈ 39.5 µM)

Question: Which MIC [1] does the source give for `COc1cccc2c1O/C(=C\c1c([N+](=O)[O-])ncn1C)C2=O` here?
Answer: Its MIC is over 100 µg/mL.

Question: What about the MIC (Staphylococcus aureus [2]) of the same molecule?
Answer: Its MIC is over 100 µg/mL.

Question: And the MIC (Klebsiella pneumoniae [3])?
Answer: The MIC was over 100 µg/mL.

Question: And the MIC (Bacillus subtilis [4])?
Answer: Its MIC is over 100 µg/mL.

Question: What about the MIC (Staphylococcus aureus [5]) of the same molecule?
Answer: The MIC was over 100 µg/mL.

Question: What does the source list for `Cn1cnc([N+](=O)[O-])c1/C=C1\Oc2ccc([N+](=O)[O-])cc2C1=O`?
Answer: MIC [1]: > 100 µg/mL; MIC (Staphylococcus aureus [2]): > 100 µg/mL; MIC (Klebsiella pneumoniae [3]): > 100 µg/mL; MIC (Bacillus subtilis [4]): > 100 µg/mL; MIC (Staphylococcus aureus [5]): > 100 µg/mL

Question: Which results are given for `Cn1c([N+](=O)[O-])cnc1/C=C1\Oc2ccccc2C1=O`?
Answer: MIC [1]: 3.12 µg/mL (≈ 11.5 µM); MIC (Staphylococcus aureus [2]): 3.12 µg/mL (≈ 11.5 µM); MIC (Klebsiella pneumoniae [3]): 0.39 µg/mL (≈ 1.44 µM); MIC (Bacillus subtilis [4]): 0.78 µg/mL (≈ 2.88 µM); MIC (Staphylococcus aureus [5]): 6.25 µg/mL (≈ 23 µM)

Question: How did the MIC (Klebsiella pneumoniae [6]) turn out when `Cn1c([N+](=O)[O-])cnc1/C=C1\Oc2cc(O)cc(O)c2C1=O` was run?
Answer: The MIC was over 100 µg/mL.

Question: And the MIC (Bacillus subtilis [7])?
Answer: Its MIC is 50 µg/mL.

Question: And the MIC [8]?
Answer: The MIC was 50 µg/mL.

Question: What about the MIC (Staphylococcus aureus [9]) of the same molecule?
Answer: Its MIC is over 100 µg/mL.

Question: And the MIC (Staphylococcus aureus [10])?
Answer: Its MIC is over 100 µg/mL.

Question: How did the MIC [1] turn out when `Cn1cnc([N+](=O)[O-])c1/C=C1\Oc2cc(Cl)ccc2C1=O` was run?
Answer: The MIC was over 100 µg/mL.

Question: What about the MIC (Staphylococcus aureus [2]) of the same molecule?
Answer: Its MIC is over 100 µg/mL.

Question: And the MIC (Klebsiella pneumoniae [3])?
Answer: Its MIC is over 100 µg/mL.

Question: What about the MIC (Bacillus subtilis [4]) of the same molecule?
Answer: The MIC was over 100 µg/mL.

Question: What about the MIC (Staphylococcus aureus [5]) of the same molecule?
Answer: Its MIC is over 100 µg/mL.

Question: With `COc1ccc2c(c1)O/C(=C\c1c([N+](=O)[O-])ncn1C)C2=O` as the molecule, how does the MIC [1] read?
Answer: Its MIC is over 100 µg/mL.

Question: And the MIC (Staphylococcus aureus [2])?
Answer: The MIC was over 100 µg/mL.

Question: And the MIC (Klebsiella pneumoniae [3])?
Answer: Its MIC is over 100 µg/mL.

Question: And the MIC (Bacillus subtilis [4])?
Answer: Its MIC is over 100 µg/mL.

Question: What about the MIC (Staphylococcus aureus [5]) of the same molecule?
Answer: The MIC was over 100 µg/mL.

Question: With `Cn1cnc([N+](=O)[O-])c1/C=C1\Oc2c(Cl)cccc2C1=O` as the molecule, how does the MIC [1] read?
Answer: Its MIC is over 100 µg/mL.

Question: And the MIC (Staphylococcus aureus [2])?
Answer: The MIC was over 100 µg/mL.

Question: And the MIC (Klebsiella pneumoniae [3])?
Answer: Its MIC is over 100 µg/mL.

Question: What about the MIC (Bacillus subtilis [4]) of the same molecule?
Answer: Its MIC is over 100 µg/mL.

Question: And the MIC (Staphylococcus aureus [5])?
Answer: Its MIC is over 100 µg/mL.

Question: For `Cn1cnc([N+](=O)[O-])c1/C=C1\Oc2ccccc2C1=O`, which MIC [1] is on record?
Answer: The MIC was over 100 µg/mL.

Question: What about the MIC (Staphylococcus aureus [2]) of the same molecule?
Answer: The MIC was over 100 µg/mL.

Question: And the MIC (Klebsiella pneumoniae [3])?
Answer: Its MIC is over 100 µg/mL.

Question: And the MIC (Bacillus subtilis [4])?
Answer: The MIC was over 100 µg/mL.

Question: And the MIC (Staphylococcus aureus [5])?
Answer: The MIC was over 100 µg/mL.
